According to ChEMBL document CHEMBL3351278, “Pyridine-3-carboxamide-6-yl-ureas as novel inhibitors of bacterial DNA gyrase: structure based design, synthesis, SAR and antimicrobial activity” (Eur J Med Chem, 2014):
pIC50: −log10 of the molar value. Values after ≈ are worked out from the molar mass of the structure shown.

Legend:
[1] = tested on: Haemophilus influenzae; assay: Antibacterial activity against Haemophilus influenzae ATCC 49247 incubated for 24 hrs by broth microdilution method; assay type: functional; details: ATCC 49247, 24 h
[2] = tested on: Staphylococcus aureus; assay: Potency shift, ratio of MIC against Staphylococcus aureus ATCC 29213 in presence of 50% horse serum to MIC against taphylococcus aureus ATCC 29213 in absence of 50% horse serum; assay type: functional
[3] = Retention time of the compound by HPLC method; assay type: physicochemical
[4] = tested on: Streptococcus pyogenes; assay: Antibacterial activity against Streptococcus pyogenes ATCC 51339 incubated for 24 hrs by broth microdilution method; assay type: functional; details: ATCC 51339, 24 h
[5] = tested on: Enterococcus faecalis; assay: Antibacterial activity against Enterococcus faecalis ATCC 29212 incubated for 24 hrs by broth microdilution method; assay type: functional; details: ATCC 29212, 24 h
[6] = tested on: Staphylococcus aureus; assay: Antibacterial activity against Staphylococcus aureus ATCC 29213 incubated for 24 hrs in presence of 50% horse serum by broth microdilution method; assay type: functional; details: ATCC 29213, 24 h
[7] = tested on: Staphylococcus aureus; assay: Antibacterial activity against Staphylococcus aureus ATCC 29213 incubated for 24 hrs by broth microdilution method; assay type: functional; details: ATCC 29213, 24 h
[8] = molecular target: DNA gyrase (Escherichia coli, UniProt P0AES4+P0AES6); assay: Inhibition of Escherichia coli GyrB A2B2 subunits assessed reduction in DNA supercoiling activity by malachite green dye based by spectrophotometry; assay type: protein-complex assay
How it was run: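 Inhibition was measured as loss of ATPase activity of the E. coli GyrB enzyme and reported as IC50.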

[9] = tested on: Staphylococcus aureus; assay: Antibacterial activity against Staphylococcus aureus ATCC 29213 expressing GyrB T173N mutant incubated for 24 hrs by broth microdilution method; assay type: functional; details: ATCC 29213, 24 h
[10] = tested on: Streptococcus pyogenes; assay: Antibacterial activity against Streptococcus pyogenes ATCC 51339 expressing ParE A53S mutant incubated for 24 hrs by broth microdilution method; assay type: functional; details: ATCC 51339, 24 h
[11] = tested on: Staphylococcus aureus; assay: Antibacterial activity against Staphylococcus aureus ATCC 29213 expressing GyrB T173N and ParE T167N mutant incubated for 24 hrs by broth microdilution method; assay type: functional; details: ATCC 29213, 24 h
[12] = tested on: Escherichia coli; assay: Antibacterial activity against Escherichia coli ATCC 25922 incubated for 24 hrs by broth microdilution method; assay type: functional; details: ATCC 25922, 24 h
[13] = tested on: Streptococcus pneumoniae; assay: Antibacterial activity against Streptococcus pneumoniae ATCC 49616 incubated for 24 hrs by broth microdilution method; assay type: functional; details: ATCC 49616, 24 h
[14] = tested on: Staphylococcus epidermidis; assay: Antibacterial activity against Staphylococcus epidermidis ATCC 12228 incubated for 24 hrs by broth microdilution method; assay type: functional; details: ATCC 12228, 24 h
[15] = tested on: Escherichia coli; assay: Antibacterial activity against Escherichia coli N43 expressing efflux pump mutant incubated for 24 hrs by broth microdilution method; assay type: functional; details: N43, 24 h
[16] = molecular target: DNA gyrase subunit B (Staphylococcus aureus, UniProt P0A0K8); assay: Inhibition of Staphylococcus aureus GyrB assessed reduction in DNA supercoiling activity by malachite green dye based by spectrophotometry
[17] = molecular target: DNA topoisomerase 4 subunit B (Escherichia coli K-12, UniProt P20083); assay: Inhibition of Escherichia coli ParE
[18] = molecular target: DNA topoisomerase 4 subunit B (Staphylococcus aureus, UniProt P0C1S7); assay: Inhibition of Staphylococcus aureus ParE

SMILES	MIC [1] [µg/mL]	Ratio [2]	Retention_time [3] [min]	MIC [4] [µg/mL]	MIC [5] [µg/mL]	MIC [6] [µg/mL]	MIC [7] [µg/mL]	pIC50 [8]	MIC [9] [µg/mL]	MIC [10] [µg/mL]	MIC [11] [µg/mL]	MIC [12] [µg/mL]	MIC [13] [µg/mL]	MIC [14] [µg/mL]	MIC [15] [µg/mL]	pIC50 [16]	pIC50 [17]	pIC50 [18]
CCNC(=O)Nc1cc(Nc2cccnc2)c(C(=O)Nc2ccccc2)cn1	> 64	2	1.46	1 (≈ 2.66 µM)	0.25 (≈ 0.664 µM)	2	1 (≈ 2.66 µM)	6.37										
CCNC(=O)Nc1ccc(C(=O)Nc2cccc(Cl)c2)cn1	> 64		1.84	16 (≈ 50.2 µM)	16 (≈ 50.2 µM)		16 (≈ 50.2 µM)	5.80	> 64	> 64								
CCNC(=O)Nc1ccc(C(=O)Nc2cccc(F)c2)cn1	> 64		1.74	32 (≈ 106 µM)	32 (≈ 106 µM)		32 (≈ 106 µM)	5.52	> 64	> 64								
CCNC(=O)Nc1ccc(C(=O)Nc2cccc(C)c2)cn1	> 64		1.76	32 (≈ 107 µM)	32 (≈ 107 µM)		32 (≈ 107 µM)	5.47	> 64	> 64								
CCNC(=O)Nc1ccc(C(=O)Nc2cccc(C(N)=O)c2)cn1	> 256		1.44	> 256	> 256		> 256	4.61										
CCNC(=O)Nc1ccc(C(=O)Nc2cccc(CC)c2)cn1	> 256		1.84	> 256	> 256		> 256	4.39										
CCNC(=O)Nc1ccc(C(=O)Nc2ccc(OC)c(OC)c2)cn1	> 64		1.59	32 (≈ 92.9 µM)	32 (≈ 92.9 µM)		> 64	5.21		> 64								
CCNC(=O)Nc1cc(-n2cccn2)c(C(=O)Nc2cccc(Cl)c2)cn1	> 64		1.83	4 (≈ 10.4 µM)	1 (≈ 2.6 µM)		8 (≈ 20.8 µM)	5.53	32 (≈ 83.2 µM)	16 (≈ 41.6 µM)	> 64	> 64	1 (≈ 2.6 µM)	2 (≈ 5.2 µM)	32 (≈ 83.2 µM)			
CCNC(=O)Nc1cc(Nc2ccccc2)c(C(=O)Nc2ccccc2)cn1	> 64		1.58	2 (≈ 5.33 µM)	0.25 (≈ 0.666 µM)		1 (≈ 2.66 µM)	7.40	2 (≈ 5.33 µM)	16 (≈ 42.6 µM)	> 64	> 64	1 (≈ 2.66 µM)	0.25 (≈ 0.666 µM)	8 (≈ 21.3 µM)			
CCNC(=O)Nc1cc(Nc2ccccc2)c(C(=O)Nc2cccc(C)c2)cn1	> 64		1.68	2 (≈ 5.14 µM)	0.125 (≈ 0.321 µM)		1 (≈ 2.57 µM)	6.85	> 64	> 64	> 64	> 64	0.5 (≈ 1.28 µM)	0.5 (≈ 1.28 µM)	> 64			
CCNC(=O)Nc1cc(Nc2ccccc2)c(C(=O)Nc2cccc(Cl)c2)cn1	> 64		1.71	4 (≈ 9.76 µM)	0.125 (≈ 0.305 µM)		0.5 (≈ 1.22 µM)	6.82	1 (≈ 2.44 µM)	32 (≈ 78.1 µM)	> 64	> 64	1 (≈ 2.44 µM)	0.5 (≈ 1.22 µM)	> 64			
CCNC(=O)Nc1cc(Nc2ccccc2)c(C(=O)Nc2cccnc2)cn1	> 64	4	1.36	1 (≈ 2.66 µM)	0.125 (≈ 0.332 µM)	4	1 (≈ 2.66 µM)	6.77	4 (≈ 10.6 µM)	2 (≈ 5.31 µM)	> 64	> 64	0.25 (≈ 0.664 µM)	0.25 (≈ 0.664 µM)	8 (≈ 21.3 µM)			
CCNC(=O)Nc1cc(Nc2ccccc2)c(C(=O)Nc2ccc(N3CCOCC3)nc2)cn1	> 64	8	1.47	1 (≈ 2.17 µM)	0.25 (≈ 0.542 µM)	16	2 (≈ 4.33 µM)	6.96	> 64	4 (≈ 8.67 µM)	> 64	> 64	0.5 (≈ 1.08 µM)	1 (≈ 2.17 µM)	> 64			
CCNC(=O)Nc1cc(Nc2ccccc2)c(C(=O)Nc2ccc(NC(C)=O)nc2)cn1	> 64	4	1.45	0.5 (≈ 1.15 µM)	0.125 (≈ 0.288 µM)	8	2 (≈ 4.61 µM)	7.41	> 64	2 (≈ 4.61 µM)	> 64	> 64	0.125 (≈ 0.288 µM)	0.25 (≈ 0.577 µM)	> 64			
CCNC(=O)Nc1cc(Nc2ccc(O)cc2)c(C(=O)Nc2cccnc2)cn1							8 (≈ 20.4 µM)	7.55				> 64				7.62	6.03	7.07
CCNC(=O)Nc1cc(Nc2cccc(O)c2)c(C(=O)Nc2cccnc2)cn1								7.44				> 64					6.11	
CCNC(=O)Nc1cc(Nc2ccc(OC)cc2OC)c(C(=O)Nc2cccnc2)cn1							1 (≈ 2.29 µM)	7.34				> 64				7.39	4.38	6.10
